Bioassay records as filed in PubChem.
Compounds with a hit are over-represented: about 1.5% of the library has one in this group of screens.
RanGTP-Imp inh = disruptors of Ran-importin-beta complex formation – biochemical, FRET, CFP-Ran, YFP-importin-beta, homogeneous, primary screen; actives 1.1% (n = 300,000); AID 2216; inhibition, % (no concentration beside the values); cell-free CFP-Ran/YFP-importin-beta FRET ratio;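 active = more than half of the replicate wells show a fall in the fluorescence ratio signal beyond about 16%, limit read from the data, passing the limit was not always enough; inconclusive = exactly half of the replicate wells pass the set limit; inactive = fewer than half of replicates pass the limit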;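 also: 0% = DMSO wells and 100% = Ran loaded with GDP instead of GTP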
CaV13 FRET inh = Disruptors of the CACNA1D IQ motif to Ca2+-dependent inactivation inhibitor domain association, primary screening, Förster resonance energy transfer in intact living …; HEK cells, CFP/YFP FRET ICDI-IQ, plate reader, 10 min; percent FRET-ratio fall versus neutral wells; actives 0.098% (n = 340,000); inhibition, % at 12.3 µM;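 active = mean replicate inhibition of at least 30% and at least 1% of replicates passing that level; inconclusive = only one of the two criteria is met; inactive = neither criterion is met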;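 also: 0% = median of the neutral control wells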
Runt-CBFb FRET = blocks binding of human RUNX1 Runt domain to CBFb; Q01196+Q13951; Cerulean-Runt/Venus-CBFb FRET ratio 530/480, 1 h; inhibition, % at 20 µM; actives 0.46% (n = 220,000); AID 1496;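 active = inhibition over about 50% at 20 µM in the single-dose screen, limit read from the data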;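 also: 0% = DMSO wells and 100% = excess unlabeled CBFb competitor control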
Target sequence (Q01196 whole entry, looked up, the tested form may be a part): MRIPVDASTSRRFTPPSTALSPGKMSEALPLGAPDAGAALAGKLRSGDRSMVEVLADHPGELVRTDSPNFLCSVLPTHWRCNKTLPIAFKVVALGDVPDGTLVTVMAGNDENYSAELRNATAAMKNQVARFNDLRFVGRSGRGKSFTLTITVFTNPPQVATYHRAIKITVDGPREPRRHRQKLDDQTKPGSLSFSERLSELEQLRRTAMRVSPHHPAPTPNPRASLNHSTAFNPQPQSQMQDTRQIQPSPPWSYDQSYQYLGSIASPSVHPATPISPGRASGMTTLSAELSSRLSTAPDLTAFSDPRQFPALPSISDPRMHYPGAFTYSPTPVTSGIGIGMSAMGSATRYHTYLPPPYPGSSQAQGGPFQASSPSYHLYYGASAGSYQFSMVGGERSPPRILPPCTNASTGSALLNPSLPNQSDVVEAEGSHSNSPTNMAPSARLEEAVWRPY
Target sequence (Q13951 whole entry, looked up, the tested form may be a part): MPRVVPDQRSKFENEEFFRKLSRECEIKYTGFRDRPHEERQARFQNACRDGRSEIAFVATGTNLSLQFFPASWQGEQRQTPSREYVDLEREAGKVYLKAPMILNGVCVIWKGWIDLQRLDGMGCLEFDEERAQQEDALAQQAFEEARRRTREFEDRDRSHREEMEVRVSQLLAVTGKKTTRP
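Buffer or medium: Tris pH 7.5 buffer with BSA. Assay system: Cerulean-labeled Runt domain protein. Amount: each fluorescent fusion protein 100 nM. Read-out basis: loss of energy transfer signal. Incubation: 1 h compound exposure, room temperature. Probe or stimulus: Venus-CBFb binding partner, 100 nM. Detection: FRET, excitation 422 nm, emission at 530 and 480 nm.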
Hck Nef HTS = inhibitors of human Hck kinase activated by Nef. actives 0.68% (n = 220,000). P08631. AID 463187. inhibition, % at 20 µM. Recombinant Hck-YEEI plus Nef, Z-Lyte FRET kinase assay;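 active = Hck-Nef kinase inhibition above about 50%, limit read from the data; inactive = inhibition below that limit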;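 also: 0% = DMSO with Hck plus Nef and 100% = Hck alone without Nef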
Runt-SMMHC FRET = Runt domain-CBFb-SMMHC interaction inhibition; Q01196+Q13951; inhibition, % at 20 µM; Cerulean-Runt/Venus-CBFb-SMMHC FRET ratio 530/480, 1 h; AID 1434; actives 0.74% (n = 220,000);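 active = mean inhibition across duplicate retests at 20 µM reaching about 50%, limit read from the data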;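 also: 0% = DMSO wells and 100% = wells with excess untagged CBFb-SMMHC; inhibitors lower the FRET ratio by blocking Runt binding to CBFb-SMMHC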
Active calls of the source: *; ? = inconclusive; . = no result given; + = active, no number.

SMILES	RanGTP-Imp inh	CaV13 FRET inh	Runt-CBFb FRET	Hck Nef HTS	Runt-SMMHC FRET
O=C(NCCc1c[nH]c2ccccc12)C1CCN(S(=O)(=O)c2ccccc2)CC1	-4	-14	.	.	.
COc1ccc(S(=O)(=O)N2CCN(C)CC2)cc1	0	-7	.	.	.
Cn1c(=N)c(S(=O)(=O)c2ccc(F)cc2)cc2c(=O)n3ccccc3nc21	5	1	63*	14	80*
CC(C)OC(=O)c1nnc(Cc2ccc(Cl)cc2)o1	1	-4	3	-8	15
COCCn1nnnc1SCC(=O)c1ccccc1	0	-4	84*	-4	-2
CCCC(=O)Oc1ccc2c(C)cc(=O)oc2c1	?	-5	8	77*	24
CCCCC(=O)Nc1nn(CCC)c2nc3ccccc3cc12	63*	-4	19	8	34
O=C(COc1ccccc1Cl)Nc1ccc(CN2CCCCC2)cc1	31*	-7	-1	-1	-2
Cc1nn(-c2ccccc2)c2c1P(=O)(O)/C(=C1\N(C)c3ccccc3C1(C)C)C=N2	29*	-10	-47	0	-63
CCOC(=O)c1sc2ncnc(N3CCN(CC)CC3)c2c1C	7	1	.	18	1
O=C(CCS(=O)(=O)c1ccccc1)Nc1nc2cc3c(cc2s1)OCO3	1	-4	0	10	3
Cc1ccccc1NC(=O)c1cc2c(=O)n3cccc(C)c3nc2s1	84*	-4	.	.	.
O=C(C1CCCCC1)N1CCN(C(=O)C2CCCCC2)CC1	-8	-9	-2	0	0
CCc1ccc(NC(=O)CCN2C(=O)c3cccnc3C2=O)cc1	-2	-1	0	0	4
CCc1ccc(NC(=O)C(C)OC(=O)C2CCN(c3ccc(C(F)(F)F)cn3)CC2)cc1 (stereo unspecified)	0	-6	.	.	.
Cc1nn(C)c(N)c1[N+](=O)[O-]	-3	-5	0	9	-8
O=C(NCCO)c1ccc2[nH]c3c(c2c1)CCCC3	18*	-9	1	1	1
CC(=O)Nc1nn(CC(C)C)c2nc3ccc(C)cc3cc12	.	-5	.	.	.
CCOC(=O)c1c2n(c3ccc(O)cc13)CCCCC2	22*	.	-2	-7	-4
CC(=O)N=c1c(C#N)cc2c(=O)n3cccc(C)c3nc2n1CCCOC(C)C	111*	-9	115*	33	82*
CC(C)(C)OC(=O)NCCC(=O)Oc1ccc2ccc(=O)oc2c1	5	.	43	73*	68*
CCn1cc(/C=N\NC(=O)c2cc(-c3ccccc3OC)nc3ccccc23)c(C)n1	0	-4	-7	0	3
CC(=O)c1c(N2CCN(Cc3ccccc3)CC2)nc(=S)n(Cc2ccccc2)c1C	68*	-2	75*	1	82*
O=C(C1CCCCCC1)N1CC[C@@H](N2CCC(O)CC2)[C@H](O)C1	27*	-20	.	.	.
O=C(COc1ccccc1Cl)Nc1ccc(C(=O)N2CCCCC2)cc1	-2	-19	.	.	.
SMILES	RanGTP-Imp inh	CaV13 FRET inh	Runt-CBFb FRET	Hck Nef HTS	Runt-SMMHC FRET
CCOc1ccc(C2C=C(c3ccc(F)cc3)Nc3ncnn32)cc1 (stereo unspecified)	-7	-8	18	-7	63*
COc1ccc(NC(=O)c2cc3ccccc3oc2=O)cc1	.	-11	.	.	.
O=S(=O)(O)c1ccc(O)c2cc(Nc3ccccc3)ccc12	.	-7	.	.	.
COc1cc(OC)c2c(=O)c(OC)c(-c3ccc(OC)c(OC)c3)oc2c1	11	.	26	14	61*
N#Cc1c(N)n(CCCN2CCOCC2)c2nc3ccccc3nc12	.	-4	84*	40	62*
O=C1NC(=Nc2ccccc2Br)SC1(CO)CO	0	-3	.	.	.
COc1ccc(C(=O)CSc2nnc(-c3ccco3)n2C)cc1	0	-7	3	0	0
CN(C)CCCOC(=O)c1sc2ccccc2c1Cl	-3	-1	1	17	-1
CC1(C)Cc2c(sc3ncn4c(=S)[nH]nc4c23)CO1	2	1	46	11	60*
COc1cc(/C=C2\N=C(c3ccccc3)OC2=O)ccc1OCc1c(C)no[n+]1[O-]	-2	-6	0	0	5
N#CC12COC3(CCCCC3C1(C#N)C#N)OC2=N (stereo unspecified)	33*	-11	1	13	18
COCCNC(=O)c1cc2c(=O)n3cccc(C)c3nc2n(Cc2ccncc2)c1=N	192*	43*	12	151*	40
O=C(NN=C(Cc1ccccc1)Cc1ccccc1)C1CC1	34*	-6	2	22	-8
Cc1cccc2c1c1ccc3c(c1n2C)C(=O)C=CC3=O	.	-4	52*	-6	36
Oc1c(/C=N/c2ccccn2)sc2ccccc12	23*	-6	10	-1	16
CC1CN(c2nc3ccccn3c(=O)c2/C=C(\C#N)C(=O)N2CCOCC2)CC(C)O1 (stereo unspecified)	1	-5	-2	12	-2
COC(=O)C1=C(C)NC2=C(C(=O)CC(C)(C)C2)C1c1ccccn1 (stereo unspecified)	8	-8	70*	40	123*
O=C(CCc1ccccc1)Nc1nnc(-c2ccc3c(c2)OCCO3)o1	0	1	2	10	3
O=C1N=c2ccccc2=C1c1sc(=S)n(NC(=O)c2cccc(O)c2)c1O	2	6	13	22	5
CNC(=O)/C(C#N)=C/c1c(N2CCN(c3ccccc3)CC2)nc2c(C)cccn2c1=O	19*	-20	.	.	.
Cc1cccn2c(=O)c3cc(C(=O)NCc4ccco4)c(=N)n(C(C)C)c3nc12	154*	3	19	72*	60*
COC(=O)c1c(C#N)c(N)nc2c1CCC2	66*	-4	96*	12	62*
CN1/C(=C/C(=O)c2cccs2)Sc2ccccc21	3	0	38	23	83*
Cn1c(N)c(S(=O)(=O)N2CCN(c3ccccc3Cl)CC2)c(=O)n(C)c1=O	26*	.	.	.	.
CCc1ccccc1NC(=O)/C(C#N)=C/c1ccc(Sc2ccccc2)o1	14	-5	-21	0	-44
Cc1ccc(CNC(=O)C2CCC(CNc3nc(=S)[nH]c4ccccc34)CC2)cc1 (stereo unspecified)	27*	2	-4	18	-3
COc1ccccc1NS(=O)(=O)c1cc(NC(=O)CCNC(C)=O)ccc1C	-1	151*	1	16	-3
CCCc1ncc(CN2CCC(C(=O)Nc3cccc(-c4cscn4)c3)CC2)cn1	3	-8	.	.	.
